From ChEMBL document CHEMBL4266041, “Hydroxybiphenylamide GroEL/ES Inhibitors Are Potent Antibacterials against Planktonic and Biofilm Forms of Staphylococcus aureus” (J Med Chem, 2018)

What was measured:
[1] = Inhibition of refolded MDH (unknown origin) preincubated with Escherichia coli GroEL/GroES for 45 mins in absence of compound followed by compound addition and measured for 20 to 35 mins by spectrometric analysis
[2] = target: HSP60/HSP10 (Homo sapiens, UniProt P10809); experiment: Inhibition of human N-terminal octa-His-tagged HSP60 expressed in Escherichia coli Rosetta(DE3) pLysS/human HSP10 expressed in Escherichia coli Rosetta(DE3) assessed as reduction in HSP60/HSP10-mediated denatured MDH refolding after 40 to 60 mins by spectrometric analysis
How it was run: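 Human HSP60/10 refolding of denatured MDH, run the same way as the GroEL/ES-dMDH assay. A binary complex of chaperonin and denatured MDH is formed, and refolding is started with ATP and HSP10. MDH activity is the read-out. DMSO is the negative control. IC50 values from replicate curves are log-averaged after ROUT outlier screening.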

[3] = test system: Staphylococcus aureus; experiment: Antibacterial activity against Staphylococcus aureus ATCC 25923 after 6 to 8 hrs by bacterial proliferation assay; type: functional, organism-based
[4] = target: T1, E. coli GroEL/ES (Escherichia coli, UniProt P0A6F5); experiment: Inhibition of Escherichia coli GroEL expressed in Escherichia coli DH5alpha/Escherichia coli GroES expressed in Escherichia coli BL21 (DE3) assessed as reduction in GroEL/GroES-mediated denatured MDH refolding after 20 to 40 mins by spectrometric analysis
How it was run: (§1)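 Uses E. coli GroEL/ES with a denatured MDH or rhodanese reporter. GroEL first forms a binary complex with the denatured reporter. Refolding is started by adding ATP and GroES, then reporter enzyme activity is read. DMSO is the negative control. IC50 values from replicate curves are log-averaged after ROUT outlier screening.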

[5] = test system: Acinetobacter baumannii; experiment: Antibacterial activity against Acinetobacter baumannii ATCC 19606 after 24 hrs by bacterial proliferation assay; type: functional, organism-based; settings: ATCC 19606 = CIP 70.34 = JCM 6841, 24 h
How it was run: (§2)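 Bacterial growth inhibition in liquid culture. The highest concentration tested was 100 µM. The mean was back-calculated from the average log value. Values above the top concentration were set 0.1 log unit higher.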

[6] = test system: Enterobacter cloacae; experiment: Antibacterial activity against Enterobacter cloacae subsp. cloacae ATCC 13047 after 24 hrs by bacterial proliferation assay; type: functional, organism-based; settings: subsp. cloacae ATCC 13047, 24 h; how it was run: as §2
[7] = test system: Klebsiella pneumoniae; experiment: Antibacterial activity against Klebsiella pneumoniae ATCC 13883 after 6 to 8 hrs by bacterial proliferation assay; type: functional, organism-based; how it was run: as §2
[8] = target: T2, Thiosulfate sulfurtransferase (Homo sapiens, UniProt Q16762); experiment: Inhibition of refolded rhodanese (unknown origin) preincubated with Escherichia coli GroEL/GroES for 60 mins in absence of compound followed by compound addition by spectrometric analysis
T2 sequence (Q16762 whole entry): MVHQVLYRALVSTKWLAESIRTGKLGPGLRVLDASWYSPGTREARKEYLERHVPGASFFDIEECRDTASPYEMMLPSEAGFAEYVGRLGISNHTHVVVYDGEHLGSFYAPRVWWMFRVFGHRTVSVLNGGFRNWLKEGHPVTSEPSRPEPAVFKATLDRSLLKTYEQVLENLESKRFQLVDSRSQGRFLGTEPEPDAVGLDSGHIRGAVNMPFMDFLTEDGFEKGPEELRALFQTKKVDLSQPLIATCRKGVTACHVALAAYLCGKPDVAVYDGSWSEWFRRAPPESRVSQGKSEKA

[9] = Cytotoxicity against human THLE3 cells assessed as reduction in cell viability after 48 hrs by Alamar Blue reporter assay; settings: 48 h
[10] = test system: Pseudomonas aeruginosa; experiment: Antibacterial activity against Pseudomonas aeruginosa ATCC 10145 after 24 hrs by bacterial proliferation assay; type: functional, organism-based; settings: ATCC 10145, 24 h; how it was run: as §2
[11] = test system: HEK293; experiment: Cytotoxicity against HEK293 cells assessed as reduction in cell viability after 48 hrs by Alamar Blue reporter assay; settings: human, hek293, 48 h
[12] = test system: Staphylococcus aureus; experiment: Antibacterial activity against methicillin-resistant Staphylococcus aureus ATCC BAA-44 after 6 to 8 hrs by bacterial proliferation assay; type: functional, organism-based; settings: Staphylococcus aureus, ATCC BAA-44
[13] = target: T1, E. coli GroEL/ES; experiment: Inhibition of Escherichia coli GroEL expressed in Escherichia coli DH5alpha/Escherichia coli GroES expressed in Escherichia coli BL21 (DE3) assessed as reduction in GroEL/GroES-mediated denatured rhodanese refolding after 45 mins by spectrometric analysis; how it was run: as §1
[14] = test system: Enterococcus faecium; experiment: Antibacterial activity against Enterococcus faecium ATCC 19434 after 24 hrs by bacterial proliferation assay; type: functional, organism-based; settings: ATCC 19434, 24 h

T1 sequence (P0A6F5 whole entry, looked up): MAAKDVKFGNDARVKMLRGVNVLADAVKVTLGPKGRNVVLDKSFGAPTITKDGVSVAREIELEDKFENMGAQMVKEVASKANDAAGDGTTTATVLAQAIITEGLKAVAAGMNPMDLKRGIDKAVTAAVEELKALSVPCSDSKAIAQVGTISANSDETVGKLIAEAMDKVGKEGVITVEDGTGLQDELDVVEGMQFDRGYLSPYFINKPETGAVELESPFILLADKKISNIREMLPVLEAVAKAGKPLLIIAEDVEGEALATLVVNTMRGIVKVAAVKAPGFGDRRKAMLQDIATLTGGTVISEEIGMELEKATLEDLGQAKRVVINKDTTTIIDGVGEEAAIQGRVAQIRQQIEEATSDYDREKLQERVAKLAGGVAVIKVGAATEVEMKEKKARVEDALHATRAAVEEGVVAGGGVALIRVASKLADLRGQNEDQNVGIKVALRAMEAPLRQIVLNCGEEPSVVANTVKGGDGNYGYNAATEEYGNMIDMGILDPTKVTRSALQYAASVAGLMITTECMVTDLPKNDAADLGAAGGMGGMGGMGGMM
HSP60/HSP10, sequence (P10809 whole entry): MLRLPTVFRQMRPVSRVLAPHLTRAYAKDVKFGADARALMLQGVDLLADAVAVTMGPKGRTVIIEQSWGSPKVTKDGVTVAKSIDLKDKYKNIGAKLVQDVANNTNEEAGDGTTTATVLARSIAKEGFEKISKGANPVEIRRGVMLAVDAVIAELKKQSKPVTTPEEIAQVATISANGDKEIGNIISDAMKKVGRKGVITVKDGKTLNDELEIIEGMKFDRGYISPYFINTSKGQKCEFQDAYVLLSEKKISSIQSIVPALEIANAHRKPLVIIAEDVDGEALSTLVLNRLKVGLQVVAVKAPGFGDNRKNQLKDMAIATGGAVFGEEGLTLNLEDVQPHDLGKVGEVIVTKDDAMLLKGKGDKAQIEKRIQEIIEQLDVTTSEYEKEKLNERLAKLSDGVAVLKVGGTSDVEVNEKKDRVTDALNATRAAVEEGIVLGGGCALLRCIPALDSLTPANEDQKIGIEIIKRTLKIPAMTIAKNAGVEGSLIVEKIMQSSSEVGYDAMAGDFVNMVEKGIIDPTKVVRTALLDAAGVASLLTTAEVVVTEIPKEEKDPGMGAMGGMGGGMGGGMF
HSP60/HSP10, sequence (P61604 whole entry, further chain): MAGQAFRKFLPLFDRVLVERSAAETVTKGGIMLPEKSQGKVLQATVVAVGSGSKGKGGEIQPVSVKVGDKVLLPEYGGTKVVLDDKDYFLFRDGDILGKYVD

SMILES	IC50 [1] [µM]	IC50 [2] [µM]	EC50 [3] [µM]	IC50 [4] [µM]	EC50 [5] [µM]	EC50 [6] [µM]	EC50 [7] [µM]	IC50 [8] [µM]	CC50 [9] [µM]	EC50 [10] [µM]	CC50 [11] [µM]	EC50 [12] [µM]	IC50 [13] [µM]	EC50 [14] [µM]
COc1ccccc1C(=O)Nc1ccc(Sc2nc3ccccc3s2)cc1	> 63	> 100	> 100	> 100	> 100	> 100	> 100	> 100	> 100	> 100	> 100	> 100	> 100	> 100
O=C(Nc1ccccc1)c1cc(Br)ccc1O	> 63	> 100	2.8	> 100	> 100	> 100	78	> 100	16	> 100	35	4.1	> 100	> 100
COc1c(Br)cccc1C(=O)Nc1cccc(Cl)c1	> 63	> 100	> 100	> 100	> 100	> 100	> 100	> 100	> 100	> 100	> 100	> 100	> 100	> 100
COc1c(Br)cc(Br)cc1C(=O)Nc1cccc(Cl)c1	> 63	> 100	46	> 100	> 100	> 100	> 100	> 100	> 100	> 100	> 100	> 100	> 100	> 100
COc1ccc(Br)cc1C(=O)Nc1cccc(Cl)c1	> 63	> 100	> 100	> 100	> 100	> 100	> 100	> 100	94	> 100	> 100	> 100	> 100	> 100
O=C(Nc1ccc(Sc2nc3ccccc3s2)cc1)c1cccc(Br)c1O	> 63	–	0.76	33	12	> 100	> 100	> 100	36	> 100	71	1.1	14	11
COc1c(Br)cc(Br)cc1C(=O)Nc1ccccc1	> 63	> 100	> 100	> 100	> 100	> 100	> 100	> 100	> 100	> 100	> 100	> 100	> 100	> 100
COc1ccc(Br)cc1C(=O)Nc1ccc(Sc2nc3ccccc3s2)cc1	> 63	> 100	> 100	> 100	> 100	> 100	> 100	> 100	> 100	> 100	> 100	> 100	> 100	> 100
CO[C@H]1/C=C/O[C@@]2(C)Oc3c(C)c(O)c4c(O)c(c(/C=N/N5CCN(C)CC5)c(O)c4c3C2=O)NC(=O)/C(C)=C\C=C\[C@H](C)[C@H](O)[C@@H](C)[C@@H](O)[C@@H](C)[C@H](OC(C)=O)[C@@H]1C [RIFAMPIN]	> 63	> 100	< 0.05	> 100	1.3	8.8	11	> 100	–	7.8	–	0.23	> 100	0.13
O=C(Nc1ccc(Sc2nc3ccccc3s2)cc1)c1cccc(Br)c1	> 63	> 100	> 100	> 100	> 100	> 100	> 100	> 100	82	> 100	74	> 100	> 100	> 100
CC1(C)S[C@@H]2[C@H](NC(=O)[C@H](N)c3ccccc3)C(=O)N2[C@H]1C(=O)O [AMPICILLIN]	> 63	> 100	0.19	> 100	> 100	> 100	> 100	> 100	> 100	> 100	> 100	> 100	> 100	6.9
O=C(Nc1ccccc1)c1cc(Br)cc(Br)c1	> 63	> 100	> 100	> 100	> 100	> 100	> 100	> 100	> 100	> 100	> 100	> 100	> 100	> 100
COc1ccc(Br)cc1C(=O)Nc1ccc(Sc2nc3ccccc3s2)c(Cl)c1	> 63	> 100	> 100	> 100	> 100	> 100	> 100	> 100	> 100	> 100	> 100	> 100	> 100	> 100
O=C(Nc1cccc(Cl)c1)c1cccc(Br)c1O	> 63	> 100	1.3	> 100	> 100	> 100	> 100	> 100	16	> 100	32	2	> 100	> 100
COc1ccccc1C(=O)Nc1cccc(Cl)c1	> 63	> 100	> 100	> 100	> 100	> 100	> 100	> 100	> 100	> 100	> 100	> 100	> 100	> 100
O=C(Nc1ccc(Sc2nc3ccccc3s2)c(Cl)c1)c1cccc(Br)c1	> 63	> 100	> 100	> 100	> 100	> 100	> 100	> 100	88	> 100	> 100	> 100	> 100	> 100
O=C(Nc1ccc(Sc2nc3ccccc3s2)c(Cl)c1)c1ccccc1O	> 63	> 100	0.31	42	> 100	> 100	> 100	> 100	34	> 100	–	0.45	63	64
